Values after ≈ are worked out from the molar mass of the structure shown.
Columns and labels:
[1] = tested on: Human immunodeficiency virus 1; test: Antiviral activity against HIV-1 NL4-3 expressing reverse transcriptase E138K/M184V mutant infected in MT-2 cells by MTT assay; assay type: functional, organism-based; conditions: Human immunodeficiency virus 1, NL4-3, MT2
[2] = target: Human immunodeficiency virus type 1 reverse transcriptase (Human immunodeficiency virus 1, UniProt Q72547); test: Inhibition of wild-type HIV-1 reverse transcriptase by fluorescence assay
Outline: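 Reverse transcription inhibition by wild-type RT enzyme, read by PicoGreen fluorescence; IC50 in nM.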

[3] = tested on: Human immunodeficiency virus 1; test: Selectivity index, ratio of IC50 for HIV-1 reverse transcriptase K101P mutant to IC50 for wild-type HIV-1 reverse transcriptase
Outline: (§1)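 PicoGreen fluorescence read-out of reverse transcription, run with both RT(WT) and RT(K101P) enzymes; IC50 determined for each enzyme. The fold-change is IC50 for RT(K101P) over IC50 for RT(WT).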

[4] = tested on: Human immunodeficiency virus 1; test: Antiviral activity against HIV-1 X4 expressing reverse transcriptase K103N mutant infected in human CD4+ T cells for 3 days by FACS analysis; assay type: functional, organism-based; conditions: Human immunodeficiency virus 1, T-cell, 72 h
Outline: (§2)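 Single-round infectivity assay against HIV strains whose RT carries the K101P, K103N or Y181C mutation, alongside a WT X4 strain; EC50 determined.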

[5] = target: Human immunodeficiency virus type 1 reverse transcriptase (Human immunodeficiency virus 1, UniProt Q72547, K101P); test: Inhibition of HIV-1 reverse transcriptase K101P mutant by fluorescence assay; outline: as §1
[6] = tested on: Human immunodeficiency virus 1; test: Antiviral activity against HIV-1 X4 expressing reverse transcriptase K101P mutant infected in human CD4+ T cells for 3 days by FACS analysis; assay type: functional, organism-based; conditions: Human immunodeficiency virus 1, T-cell, 72 h; outline: as §2
[7] = tested on: Human immunodeficiency virus 1; test: Antiviral activity against HIV-1 X4 expressing reverse transcriptase Y181C mutant infected in human CD4+ T cells for 3 days by FACS analysis; assay type: functional, organism-based; conditions: Human immunodeficiency virus 1, T-cell, 72 h; outline: as §2
[8] = tested on: Human immunodeficiency virus 1; test: Antiviral activity against HIV-1 NL4-3 expressing reverse transcriptase E138K mutant infected in MT-2 cells by MTT assay; assay type: functional, organism-based; conditions: Human immunodeficiency virus 1, NL4-3, MT2
[9] = tested on: Human immunodeficiency virus 1; test: Antiviral activity against HIV-1 X4 expressing wild-type reverse transcriptase infected in human CD4+ T cells for 3 days by FACS analysis; assay type: functional, organism-based; conditions: Human immunodeficiency virus 1, X4, T-cell, 72 h
Outline: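 Single-round infectivity assay using HIV strains carrying wild-type RT (WT X4); EC50 determined.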

[10] = Cytotoxicity against human CD4-positive T cells; assay type: cell-based, T-cell
[11] = Aqueous solubility of compound; assay type: physicochemical

SMILES	EC50 [1] [nM]	IC50 [2] [nM]	Ratio IC50 [3]	EC50 [4] [nM]	IC50 [5] [nM]	EC50 [6] [nM]	EC50 [7] [nM]	EC50 [8] [nM]	EC50 [9] [nM]	CC50 [10] [nM]	solubility [11] [µg/mL]
N#Cc1cc2c(Oc3ccccc3OCCn3ccc(=O)[nH]c3=O)cccn2c1	0.75	1.06	1.8	3	1.9	1	2	0.9	1	> 100000	–
O=C1Nc2ccc(Cl)cc2[C@@](C#CC2CC2)(C(F)(F)F)O1 [EFAVIRENZ]	–	–	–	836	–	870	41	–	–	–	–
N#C/C=C/c1cc(F)cc(Oc2ccc(F)cc2OCCn2ccc(=O)[nH]c2=O)c1	–	2.7	0.8	89	2.2	2	8	–	2	45000	10.8 (≈ 26.3 µM)
Cc1cc(/C=C/C#N)cc(C)c1Nc1ccnc(Nc2ccc(C#N)cc2)n1 [RILPIVIRINE]	–	–	–	13	1000	1140	51	–	13	–	< 0.1
N#C/C=C/c1cc(Cl)cc(Oc2ccccc2OCCn2ccc(=O)[nH]c2=O)c1	2.2	3.3	0.6	50	2.1	8	23	2.8	5	18000	–
